Most compounds without a hit are left out; they make up all but 5.5% or so of the library.
STAT3 act = IL-6 driven STAT3 reporter potentiators, primary screen, U3A cells, luciferase, luminescence, MLSCN library | 190,000 compounds, 0.91% hits | AID 871, 2007 | activation (% of control), % at 5.6 µM | IL-6 STAT3-luciferase reporter; 100% = signal with IL-6 EC80 alone;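 active means activation above the screen-wide mean of compound activation plus 3 SD, cut at about 130% in these data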;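 further: 0% = background luminescence of wells with medium and substrate only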
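Material: STAT3-luciferase reporter U3A cells; Probe or stimulus: IL-6 (33 ng/mL); Incubation: compound pre-incubation 1 h before IL-6, then 6 h stimulation at 37 °C; Technique: luminescence from STAT3-driven luciferase reporter; Evaluation: % activation versus median of IL-6-stimulated wells; Controls: IL-6-only high control.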
Cl transport mod = KCC2 cotransporter modulators, thallium flux, primary screen, cell-based, HEK293 KCC2, FluoZin-2 fluorescence, MLSMR; Solute carrier family 12 member 5 (Homo sapiens), Q9H2X9; KCC2 cells, thallium flux FluoZin-2 fluorescence; B-score of Tl+ flux slope (higher = more flux/activation; lower = inhibition) at 10 µM; 190,000 compounds, 2.2% hits; AID 1456, 2008;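 active means thallium flux slope and its plate-corrected score both differing from the plate sample mean at a set confidence after two filtering rounds, in either direction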;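 further: slope of fluorescence scaled to starting intensity during 10 to 20 s after thallium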
Target sequence (Q9H2X9 whole entry, looked up): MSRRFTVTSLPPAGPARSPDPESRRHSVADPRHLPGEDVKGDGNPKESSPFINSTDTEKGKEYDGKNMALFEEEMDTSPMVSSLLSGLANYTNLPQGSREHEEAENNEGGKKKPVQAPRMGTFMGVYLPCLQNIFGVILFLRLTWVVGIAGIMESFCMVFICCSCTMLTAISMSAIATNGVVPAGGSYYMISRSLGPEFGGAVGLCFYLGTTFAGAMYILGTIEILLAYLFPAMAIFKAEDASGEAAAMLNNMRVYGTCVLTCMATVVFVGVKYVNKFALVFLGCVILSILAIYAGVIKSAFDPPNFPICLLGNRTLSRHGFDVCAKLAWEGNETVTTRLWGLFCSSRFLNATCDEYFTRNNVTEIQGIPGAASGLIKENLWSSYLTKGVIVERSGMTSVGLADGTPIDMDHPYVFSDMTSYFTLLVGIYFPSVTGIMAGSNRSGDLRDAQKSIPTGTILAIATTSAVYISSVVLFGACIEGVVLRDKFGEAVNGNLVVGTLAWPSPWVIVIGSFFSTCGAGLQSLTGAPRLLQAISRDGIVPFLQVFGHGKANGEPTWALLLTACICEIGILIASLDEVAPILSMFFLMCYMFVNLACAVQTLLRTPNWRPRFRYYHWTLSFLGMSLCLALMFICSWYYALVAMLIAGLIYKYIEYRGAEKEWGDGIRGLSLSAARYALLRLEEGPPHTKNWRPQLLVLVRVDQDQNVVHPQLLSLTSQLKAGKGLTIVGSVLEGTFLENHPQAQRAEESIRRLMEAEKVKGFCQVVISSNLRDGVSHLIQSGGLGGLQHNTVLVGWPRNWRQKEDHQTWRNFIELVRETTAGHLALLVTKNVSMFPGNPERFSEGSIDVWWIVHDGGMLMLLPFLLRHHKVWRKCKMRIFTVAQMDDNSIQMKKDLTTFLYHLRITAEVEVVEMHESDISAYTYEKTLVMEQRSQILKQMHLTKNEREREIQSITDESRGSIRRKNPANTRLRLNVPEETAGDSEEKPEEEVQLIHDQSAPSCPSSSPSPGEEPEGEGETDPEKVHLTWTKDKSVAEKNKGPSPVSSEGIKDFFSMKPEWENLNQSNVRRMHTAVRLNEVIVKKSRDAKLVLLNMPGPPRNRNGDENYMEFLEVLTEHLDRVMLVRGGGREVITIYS
STAT3 inh = IL-6 driven STAT3 reporter inhibitors, primary screen, U3A cells, luciferase, luminescence, MLSCN library | inhibition, % at 5.5 µM | 190,000 compounds, 0.89% hits | IL-6 STAT3-luciferase reporter; host cell line lacks STAT1;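 active means inhibition above the mean inhibition across all screened compounds plus 3 SD, cut at about 44% in these data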;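 further: 0% = DMSO only wells and 100% = 100 µM nifuroxazide control wells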
STAT1 blocker = STAT1 signaling inhibitors, primary screen, cell-based, HTS, luciferase reporter; 200,000 compounds, 0.35% hits; AID 920, 2007; NIH 3T3 STAT1-luciferase reporter, IFN-gamma, luminescence; inhibition, % at 5.5 µM;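 active means inhibition above a set limit, the mean inhibition across all tested compounds plus 3 SD, cut at about 34% in these data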;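 further: 0% = IFN-gamma with DMSO and 100% = IFN-gamma with 300 µM nifuroxazide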
STAT1 activator = STAT1 signaling activators, primary screen, cell-based, HTS, luciferase reporter; activation (% of control), % at 5.5 µM; NIH 3T3 STAT1-luciferase reporter, IFN-gamma, luminescence; 100% = IFN-gamma alone, no compound; 200,000 compounds, 2.6% hits;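 active means activation above the screen-wide mean activation plus 3 SD, cut at about 130% in these data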;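 further: raw ratio to IFN-gamma control signal so 100% means no change and 0% no light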
HSV replic up = enhancers of HSV replication in host cells, fold increase, host cell viability | HSV replication augmentation in cells | maximum fold increase | 220,000 compounds, 0.005% hits; in the data active means maximum fold increase above about 1.5; inconclusive means no clear call, values can overlap the other calls; tested in PC3 cells
KCC2 sec1 = KCC2 modulators in sodium-free buffer, confirmation, cell-based, HEK293 KCC2, thallium flux, secondary assay. shares compounds with Cl transport mod. FluoZin2 fluorescence; stronger effect = higher value. normalised thallium flux (F/F0 slope) at 10 µM. 3,700 compounds, 15% hits;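 active means thallium flux slope above the same plate's solvent-only control mean plus 3 SD; inconclusive means the two replicate wells disagree; inactive means no significant difference from solvent-only control wells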
KCC2 bumet counter = thallium flux persisting under bumetanide in KCC2 cells, confirmation, counter-screen for KCC2 modulator project, cell-based, HEK293 KCC2, FluoZin2, secondary assay 3; shares compounds with Cl transport mod; HEK293-KCC2 + bumetanide/ouabain; stronger effect = higher value; normalized thallium flux at 10 µM; 3,700 compounds, 49% hits; AID 1714, 2009;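 active means thallium entry rate above the same plate's blocked-transporter control wells by more than 3 SD; inconclusive means the two repeat wells disagree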;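 further: raw slope of fluorescence over initial fluorescence between 10 and 20 s after thallium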
KCC2 secondary2 = KCC2 modulators without ouabain present, confirmation, cell-based, HEK293 KCC2, thallium flux, FluoZin2, secondary assay 2. 3,700 compounds, 23% hits. shares compounds with Cl transport mod. normalized thallium flux at 10 µM. thallium flux FluoZin2 fluorescence; actives lie on both sides; F/F0 rise rate, 10–20 s post-thallium;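 active means thallium flux slope more than 3 SD above or below the plate's solvent-only control mean, mostly below; inconclusive means the two repeat wells disagreed; inactive means no significant shift from solvent-only controls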;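 further: raw slope with 0.1% DMSO as baseline and bumetanide as block control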
HEK293 Tl flux = thallium flux modulation in parental HEK cells, confirmation, counter-screen for KCC2 modulator project, cell-based, counterscreen 1; shares compounds with Cl transport mod; HEK293 parental cells, thallium flux FluoZin2, ouabain; baseline-ratio fluorescence slope, 10–20 s after thallium; thallium flux rate (normalised fluorescence) at 10 µM; AID 1716, 2009; 3,700 compounds, 46% hits;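 active means thallium flux rate significantly above the same plate's solvent-only control wells, beyond their mean plus 3 SD; inconclusive means the two replicate wells gave conflicting results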
KCC2 retest ouab = KCC2 inhibitors and activators, ouabain retest, confirmation, HEK-KCC2 cells. 3,700 compounds, 48% hits. raw Tl+ flux slope (below DMSO = inhibition, above = activation) at 10 µM. HEK293-KCC2, thallium flux FluoZin2 fluorescence; bidirectional: low = inhibitor, high = activator. AID 1717, 2009. shares compounds with Cl transport mod;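 active means thallium flux slope beyond 3 SD from same-plate DMSO control mean in most replicates, usually higher, sometimes lower; inconclusive means repeat tests gave conflicting results; inactive means no significant difference from controls in most replicates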;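 further: slope of initial-normalized fluorescence between seconds 10 and 20 after thallium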
HEK293 Tl flux2 = native HEK Tl+ uptake effects, second counter-screen – HEK cells, counterscreen 2, counter-screen for KCC2 modulator project, confirmation; HEK293 parental, thallium flux FluoZin-2 fluorescence slope; AID 1718, 2009; 3,700 compounds, 33% hits; shares compounds with Cl transport mod; thallium flux slope at 10 µM;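 active means thallium flux slope above the same plate's solvent-control mean plus 3 SD in both duplicate wells; inconclusive means duplicate wells that disagreed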;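 further: run without ouabain in cells lacking the KCC2 cotransporter; slope of fluorescence scaled to its starting value between 10 and 20 s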
* = called active by the depositor; i = inactive; ? = inconclusive; · = not tested or not shown.

SMILES | STAT3 act | Cl transport mod | STAT3 inh | STAT1 blocker | STAT1 activator | HSV replic up | KCC2 sec1 | KCC2 bumet counter | KCC2 secondary2 | HEK293 Tl flux | KCC2 retest ouab | HEK293 Tl flux2
CC(Sc1nnnn1-c1ccccc1)C(=O)Nc1ccc(Cl)cn1 (centres undefined) | 96 | -4.4* | 8 | 5 | 96 | i | 0.0073 | 0.0043 | 0.026* | 0.006* | 0.015* | ?
COc1ccc2nc(NC(=O)CSc3nnnn3C3CCCCC3)sc2c1 | 100 | 0.37 | 6 | 7 | 94 | i | · | · | · | · | · | ·
CCCOc1ccc(CN(CCC#N)C(=S)NC(=O)c2ccccc2)cc1 | 95 | 80* | 4 | 1 | 99 | i | 0.055* | 0.11* | 0.074* | 0.1* | 0.11* | 0.055*
O=S(=O)(/N=C(/Nc1ccc(Cl)cc1Cl)c1ccccc1)c1cccs1 | 99 | · | 5 | -8 | 106 | i | · | · | · | · | · | ·
CCN(CC)c1ccc(NC(=O)COC(=O)COc2ccccc2[N+](=O)[O-])cc1 | 99 | -6.8* | 1 | 4 | 97 | i | 0.0096 | 0.0058 | 0.035 | 0.0039 | 0.019 | 0.012
Cc1ccc(NC(=O)COC(=O)CNC(=O)c2ccc3ccccc3c2)c([N+](=O)[O-])c1 | 101 | -1.3 | 1 | 0 | 100 | i | · | · | · | · | · | ·
CCc1nnc(NC(=O)CSc2nnc(Cc3ccccc3)o2)s1 | 98 | · | 7 | 0 | 100 | i | 0.0072 | 0.007 | 0.027 | 0.0063 | ? | 0.0098
O=C(NNC(=S)NC(=O)c1ccco1)c1ccc(NC(=O)c2ccccc2)cc1 | 99 | -0.57 | 3 | 10 | 90 | i | · | · | · | · | · | ·
CC(=O)N(C)c1ccc(NC(=O)c2ccc([N+](=O)[O-])cc2Cl)cc1 | 99 | 0.07 | 1 | -9 | 108 | i | · | · | · | · | · | ·
Fc1ccc(NC(=S)NNc2ncc(C(F)(F)F)cc2Cl)c(F)c1 | 49 | 53* | 62* | 59* | 46 | i | 0.006 | 0.038* | ? | 0.032* | 0.035* | 0.022*
COc1cc2c(cc1OC)CN(C(=S)NC(=O)c1ccccc1)CC2 | 98 | 23* | 5 | 0 | 98 | i | 0.026* | 0.05* | ? | 0.031* | 0.033* | 0.032*
CCSc1nnc(NC(=O)c2ccccc2)s1 | 88 | 0.0062 | 17 | -27 | 124 | i | · | · | · | · | · | ·
Cc1ccc(Nc2nc(-c3ccc(C)cc3)c(CC(=O)O)s2)cc1 | 106 | -3.2* | -6 | -12 | 109 | i | 0.0084 | 0.0091* | 0.029 | 0.0073 | 0.018 | 0.01
CCC(C)NC(=O)CSc1nc(-c2cccs2)cc(C(F)(F)F)n1 (centres undefined) | 107 | 2.9* | -2 | -1 | 100 | i | 0.0058 | 0.0044 | 0.03 | 0.0074 | 0.019 | 0.01
CCCCOC(=O)Sc1nc2ccccc2o1 | 89 | -1.9 | 17 | 4 | 96 | i | · | · | · | · | · | ·
c1cc2c(cc1Oc1nc(N3CCOCC3)nc(N3CCOCC3)n1)OCO2 | 99 | 0.22 | 5 | 2 | 90 | i | · | · | · | · | · | ·
CN(Cc1ccccc1)c1nc2c(c(=O)[nH]c(=O)n2C)n1CCSc1ncccn1 | 103 | -0.47 | 0 | -3 | 99 | · | · | · | · | · | · | ·
Cc1nn(C)cc1CN1CCCC(C(=O)c2ccc(-c3ccccc3)cc2)C1 (centres undefined) | 94 | -1.3 | 12 | 6 | 93 | i | · | · | · | · | · | ·
COc1ccc(/C(O)=C/Sc2nnc(Cc3ccccc3)o2)cc1 | 97 | -4.9* | 2 | -6 | 106 | · | 0.0063 | 0.0053 | 0.025* | 0.0065 | 0.013* | ?
CCC(Oc1ccccc1)C(=O)Nc1ncc([N+](=O)[O-])s1 (centres undefined) | 102 | -2.8* | 2 | 5 | 93 | i | 0.0077 | ? | 0.033 | 0.007 | 0.017* | 0.011
CCOc1ccc(OCC)c(-c2c(=O)n(OCc3ccccc3C(=O)OC)c3ccccc3[n+]2[O-])c1 | 98 | · | 13 | 10 | 91 | i | · | · | · | · | · | ·
Nc1c(C(=O)O)sc2nc(-c3ccccc3)cc(-c3ccccc3)c12 | · | 0.42 | · | · | · | i | · | · | · | · | · | ·
Cc1ccc(NP(=O)(c2ccc(N(C)C)cc2NC(=O)c2cccs2)N2CCOCC2)cc1Cl (centres undefined) | 127 | -0.79 | -39 | 4 | 97 | i | · | · | · | · | · | ·
COc1cnc(SCC(=O)O)[nH]c1=O | 95 | · | 9 | -2 | 102 | i | · | · | · | · | · | ·
CCn1c(SCC(N)=O)nnc1-c1ccc(S(=O)(=O)N2CCN(C)CC2)cc1 | 105 | 3.7* | -4 | 0 | 100 | i | 0.0094 | 0.0073 | 0.035 | ? | 0.023 | ?
CN(c1ccccc1)S(=O)(=O)c1ccc(Cl)c(C(=O)Nc2ccc(N3CCOCC3)cc2)c1 | 97 | -2.7* | 12 | 6 | 94 | i | 0.006 | 0.0062 | 0.029 | 0.0064 | 0.017 | 0.0094
S=c1nc(C2CC2)n(-c2ccccc2)[nH]1 | · | 4* | · | · | · | i | 0.014* | 0.012* | 0.031 | 0.01* | ? | ?

High-throughput results from PubChem BioAssay.
